Reference: ChEMBL document CHEMBL4043294, “Chemogenomic Profiling of Human and Microbial FK506-Binding Proteins” (J Med Chem, 2018)
The source made the active and inactive calls. The calls are words filed in the database; no cut-off is given here.

What was measured:
[1] = target: Peptidyl-prolyl cis-trans isomerase FKBP1A (Homo sapiens, UniProt P62942); assay: (§1) Displacement of 5-(3-(4-(((5S,6S)-10-(3,5-dichlorophenylsulfonyl)-2-oxo-5-vinyl-3,10-diazabicyclo[4.3.1]decan-3-yl)methyl)-1H-1,2,3-triazol-1-yl)propylcarbamoyl)-2-(6-(dimethylamino)-3-(dimethyliminio)-3,10-dihydroanthracen-9-yl)benzoate from human FKBP12 after 30 mins by fluorescence polarization assay
Peptidyl-prolyl cis-trans isomerase FKBP1A, sequence (P62942 whole entry): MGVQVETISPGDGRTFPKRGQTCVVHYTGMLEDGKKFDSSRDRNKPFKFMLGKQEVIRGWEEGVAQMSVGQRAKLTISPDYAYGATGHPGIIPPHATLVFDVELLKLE
Procedure, shortened: (§2)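 Competitive fluorescence polarization against a TAMRA-labelled tracer in 20 mM NaCl, 20 mM HEPES pH 8.0, 0.002% Tween20. Ligand serially diluted 1:1 in DMSO, then diluted 50-fold into tracer-containing buffer and added to protein. Equilibrated 30 min at room temperature before polarization read. Competition curves fitted.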

[2] = target: T1, Peptidyl-prolyl cis-trans isomerase FKBP3 (Homo sapiens, UniProt Q00688); assay: as §1, with “FKBP25” for “FKBP12”; procedure, shortened: as §2
T1 sequence (Q00688 whole entry): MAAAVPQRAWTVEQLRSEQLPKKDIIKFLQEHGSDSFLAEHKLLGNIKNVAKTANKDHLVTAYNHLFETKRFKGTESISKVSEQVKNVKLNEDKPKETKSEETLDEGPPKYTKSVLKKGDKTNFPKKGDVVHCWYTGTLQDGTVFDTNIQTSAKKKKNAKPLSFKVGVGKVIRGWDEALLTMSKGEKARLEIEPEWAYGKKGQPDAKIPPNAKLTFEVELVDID

[3] = target: T2, Peptidyl-prolyl cis-trans isomerase FKBP2 (Homo sapiens, UniProt P26885); assay: as §1, with “FKBP13” for “FKBP12”; procedure, shortened: as §2
T2 sequence (P26885 whole entry): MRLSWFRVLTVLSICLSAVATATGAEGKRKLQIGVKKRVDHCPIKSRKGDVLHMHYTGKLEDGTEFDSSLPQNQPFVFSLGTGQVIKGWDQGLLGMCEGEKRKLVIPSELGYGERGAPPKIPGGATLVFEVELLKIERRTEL

[4] = target: T3, Peptidyl-prolyl cis-trans isomerase FKBP5 (Homo sapiens, UniProt Q13451); assay: as §1, with “FKBP51” for “FKBP12”; procedure, shortened: as §2
T3 sequence (Q13451 whole entry): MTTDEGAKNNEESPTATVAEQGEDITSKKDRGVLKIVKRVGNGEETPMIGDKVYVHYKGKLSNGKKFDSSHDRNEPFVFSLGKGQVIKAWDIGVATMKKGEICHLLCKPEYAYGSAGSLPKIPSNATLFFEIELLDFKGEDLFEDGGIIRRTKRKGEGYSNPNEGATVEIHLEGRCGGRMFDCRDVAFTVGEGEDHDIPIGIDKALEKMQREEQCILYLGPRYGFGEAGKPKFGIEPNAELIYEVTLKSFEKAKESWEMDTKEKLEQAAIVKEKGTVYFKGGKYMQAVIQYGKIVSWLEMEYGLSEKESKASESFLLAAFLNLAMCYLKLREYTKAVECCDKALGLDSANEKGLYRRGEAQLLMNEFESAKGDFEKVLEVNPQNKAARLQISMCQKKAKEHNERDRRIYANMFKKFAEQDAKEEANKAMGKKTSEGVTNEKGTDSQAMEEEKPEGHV

[5] = target: Peptidyl-prolyl cis-trans isomerase FKBP1B (Homo sapiens, UniProt P68106); assay: as §1, with “FKBP12.6” for “FKBP12”
Peptidyl-prolyl cis-trans isomerase FKBP1B, sequence (P68106 whole entry): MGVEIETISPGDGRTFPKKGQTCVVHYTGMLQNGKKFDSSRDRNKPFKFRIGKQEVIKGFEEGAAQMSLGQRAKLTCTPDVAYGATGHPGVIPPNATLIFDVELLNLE
Procedure, shortened: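 Competitive fluorescence polarization with the fluorescent tracer in 20 mM NaCl, 20 mM HEPES pH 8.0, 0.002% Tween20. Ligand is serially diluted 1:1 in DMSO, then 1:50 into tracer-containing buffer. This mix is added to protein at 1.11× final concentration (protein:mix 45:5). After 30 min at room temperature to reach equilibrium, polarization is read and competition curves are fitted.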

[6] = target: T4, Peptidyl-prolyl cis-trans isomerase FKBP4 (Homo sapiens, UniProt Q02790); assay: as §1, with “FKBP52” for “FKBP12”; procedure, shortened: as §2
T4 sequence (Q02790 whole entry): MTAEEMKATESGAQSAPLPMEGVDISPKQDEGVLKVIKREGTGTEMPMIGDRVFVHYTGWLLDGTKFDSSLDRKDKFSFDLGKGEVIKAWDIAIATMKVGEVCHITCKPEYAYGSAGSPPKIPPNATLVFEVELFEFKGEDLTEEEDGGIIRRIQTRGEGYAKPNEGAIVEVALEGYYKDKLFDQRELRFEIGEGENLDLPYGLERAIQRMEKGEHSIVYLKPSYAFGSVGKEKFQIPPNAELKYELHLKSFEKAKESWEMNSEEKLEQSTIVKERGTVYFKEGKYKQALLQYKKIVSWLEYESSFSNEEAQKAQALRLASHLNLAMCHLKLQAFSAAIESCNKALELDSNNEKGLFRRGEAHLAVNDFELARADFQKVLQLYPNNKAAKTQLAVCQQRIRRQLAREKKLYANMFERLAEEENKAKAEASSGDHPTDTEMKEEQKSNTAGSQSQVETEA

[7] = target: T5, Peptidyl-prolyl cis-trans isomerase Mip (Chlamydia pneumoniae, UniProt Q9Z7P3); assay: as §1, with “Chlamydia pneumoniae Mip” for “human FKBP12”; procedure, shortened: as §2
T5 sequence (Q9Z7P3 whole entry): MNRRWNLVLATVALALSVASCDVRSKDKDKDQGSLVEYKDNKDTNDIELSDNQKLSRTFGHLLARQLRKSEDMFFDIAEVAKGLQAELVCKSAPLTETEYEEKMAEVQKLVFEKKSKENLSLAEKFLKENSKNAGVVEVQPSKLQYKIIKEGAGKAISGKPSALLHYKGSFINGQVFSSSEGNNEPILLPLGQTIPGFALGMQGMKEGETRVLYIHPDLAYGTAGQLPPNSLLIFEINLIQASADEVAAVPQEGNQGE

[8] = as §1, with “Candida albicans” for “human”; procedure, shortened: as §2
Chlamydia trachomatis = assay: Antibacterial activity against Chlamydia trachomatis Serovar D infected in human Hep2 or HeLa cells assessed as decrease in generation of infectious elementary bodies at 10 uM after 48 hrs by immunofluorescent staining-based assay; type: functional, cell-based
Procedure, shortened: (§3)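 HEp-2 or HeLa cells, 3.5 × 10^4 per well in RPMI1640 with 5% FBS, nonessential amino acids and 2 mM glutamine, grown overnight at 37 °C in 5% CO2. Inhibitor added at infection (C. pneumoniae CWL029 0.2 IFU/cell; C. trachomatis serovar D 0.5 IFU/cell). Plates centrifuged at 700g for 1 h at 35 °C, then incubated 48 h. Inclusions stained with anti-chlamydial-LPS immunofluorescence and host cells counterstained with Evans Blue. Recoverable bacteria normalized to untreated controls.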

Chlamydia pneumoniae [9] = assay: Antibacterial activity against Chlamydia pneumoniae CWL029 infected in human Hep2 or HeLa cells assessed as decrease in generation of infectious elementary bodies at 10 uM after 48 hrs by immunofluorescent staining-based assay; type: functional, cell-based; procedure, shortened: as §3
Chlamydia pneumoniae [10] = assay: Antibacterial activity against Chlamydia pneumoniae CWL029 infected in human Hep2 or HeLa cells assessed as decrease in inclusion size at 10 uM after 48 hrs by immunofluorescent staining-based assay; type: functional, cell-based; procedure, shortened: as §3
[11] = target: Outer membrane protein MIP (Legionella pneumophila, UniProt Q70YI1); assay: as §1, with “Legionella pneumophila Mip” for “human FKBP12”; procedure, shortened: as §2
Outer membrane protein MIP, sequence (Q70YI1 21-233 limits assumed): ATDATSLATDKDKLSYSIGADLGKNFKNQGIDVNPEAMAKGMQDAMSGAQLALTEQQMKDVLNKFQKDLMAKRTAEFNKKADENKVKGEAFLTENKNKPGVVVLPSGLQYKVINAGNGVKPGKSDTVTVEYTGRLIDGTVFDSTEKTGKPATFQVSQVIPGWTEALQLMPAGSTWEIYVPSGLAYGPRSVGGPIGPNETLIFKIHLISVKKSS

[12] = as §1, with “Chlamydia trachomatis Mip” for “human FKBP12”; procedure, shortened: as §2
[13] = as §1, with “[…] FKBP35” for “human FKBP12”; design: species or system Plasmodium falciparum; procedure, shortened: as §2
Legionella pneumophila = assay: Antibacterial activity against Legionella pneumophila Corby infected in differentiated human THP1 cells assessed as bacterial growth inhibition after 24 hrs; type: functional
Procedure, shortened: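 THP-1 monocytes at 5 × 10^5 cells/mL were differentiated with 100 nM PMA for 2 days. L. pneumophila Corby grown 3 days on BCYE agar was added at MOI 1. After 2 h, extracellular bacteria were washed off with PBS and compound was added in medium (control 1% DMSO). At 2 and 24 h, cells were lysed with 0.1% Triton X-100 and dilutions plated on BCYE. Colonies counted after 3–4 days at 37 °C. Three independent experiments in duplicate.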

Plasmodium falciparum [14] = assay: Antiparasitic activity against Plasmodium falciparum 3D7 infected in human RBC assessed as decrease in parasitemia after 60 hrs by Hoechst 33342 staining-based flow cytometric method; type: functional; details: for IC50: 3D7, 60 h
Procedure, shortened: (§4)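 Sorbitol-synchronized early-stage parasites, adjusted to 1% parasitemia at 2% hematocrit. Serial dilutions of compound in DMSO (≤0.05% per well) applied in triplicate for 60 h. Cells stained with 16.2 μM Hoechst 33342 in PBS for 20 min at room temperature. Parasitemia read by flow cytometry; IC50 estimated from dose–response curves.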

Plasmodium falciparum [15] = assay: Antiparasitic activity against multidrug-resistant Plasmodium falciparum Dd2 infected in human RBC assessed as decrease in parasitemia after 60 hrs by Hoechst 33342 staining-based flow cytometric method; type: functional; details: Dd2, 60 h; procedure, shortened: as §4

C=C[C@H]1CN(CCNC)C(=O)[C@@H]2CCC[C@H]1N2S(=O)(=O)c1cc(Cl)cc(Cl)c1
Ki [1]: 7 to 25 nM

C=C[C@@H]1CN(CCN(C)C)C(=O)[C@@H]2CCC[C@H]1N2S(=O)(=O)c1cc(Cl)cc(Cl)c1
Ki [1]: 7 to 25 nM

C=C[C@H]1CN(CCOCC)C(=O)[C@@H]2CCC[C@H]1N2S(=O)(=O)c1cc(Cl)cc(Cl)c1
Ki [1]: 21.1 nM

COC[C@H]1CN(Cc2ccccn2)C(=O)[C@@H]2CCC[C@H]1N2S(=O)(=O)c1cc(Cl)cc(Cl)c1
Ki [1]: 0.45 nM | Ki [2]: 1130 nM | Ki [3]: 60.5 nM | Ki [4]: 24.5 nM | Ki [5]: 1.23 nM | Ki [6]: 18.9 nM

C=C[C@H]1CN(CCCCOC)C(=O)[C@@H]2CCC[C@H]1N2S(=O)(=O)c1cc(Cl)cc(Cl)c1
Ki [1]: 249 nM

C=C[C@H]1CN(Cc2ccco2)C(=O)[C@@H]2CCC[C@H]1N2S(=O)(=O)c1cc(Cl)cc(Cl)c1
Ki [7]: 315 nM | Ki [8]: 1490 nM | Activity (Chlamydia trachomatis): Active | Activity (Chlamydia pneumoniae [9]): Active | Activity (Chlamydia pneumoniae [10]): Active | Ki [11]: 6590 nM | Ki [12]: 1820 nM | Ki [13]: 5220 nM

C=C[C@H]1CN(CC(=O)OCC)C(=O)[C@@H]2CCC[C@H]1N2S(=O)(=O)c1cc(Cl)cc(Cl)c1
Ki [1]: 7 to 25 nM

CC[C@H]1CN(CCOC)C(=O)[C@@H]2CCC[C@H]1N2S(=O)(=O)c1cc(Cl)cc(Cl)c1
growth inhibition (GI) (Legionella pneumophila): Dose-dependent effect | IC50 (Plasmodium falciparum [14]): 8300 nM

C=C[C@H]1CN(CC(=O)O)C(=O)[C@@H]2CCC[C@H]1N2S(=O)(=O)c1cc(Cl)cc(Cl)c1
Ki [1]: 7 to 25 nM

C=C[C@H]1CNC(=O)[C@@H]2CCC[C@H]1N2S(=O)(=O)c1cc(Cl)cc(Cl)c1
Ki [1]: 49 to 80 nM

C=C[C@H]1CN(CC(N)=O)C(=O)[C@@H]2CCC[C@H]1N2S(=O)(=O)c1cc(Cl)cc(Cl)c1
Ki [1]: 7 to 25 nM

C=C[C@H]1CN(Cc2ccccn2)C(=O)[C@@H]2CCC[C@H]1N2S(=O)(=O)c1ccc(-c2ncccn2)cc1
Ki [8]: 52 nM

C=C[C@H]1CN(C)C(=O)[C@@H]2CCC[C@H]1N2S(=O)(=O)c1cc(Cl)cc(Cl)c1
Ki [1]: 49 to 80 nM

C=C[C@@H]1CN(CCF)C(=O)[C@@H]2CCC[C@H]1N2S(=O)(=O)c1cc(Cl)cc(Cl)c1
Ki [1]: 49 to 80 nM

C=C[C@H]1CN(CCOC)C(=O)[C@@H]2CCC[C@H]1N2S(=O)(=O)c1cc(Cl)cc(Cl)c1
Ki [1]: 18.8 nM

C=C[C@H]1CN(CCCOC)C(=O)[C@@H]2CCC[C@H]1N2S(=O)(=O)c1cc(Cl)cc(Cl)c1
Ki [1]: 143 nM

C=C[C@H]1CN(Cc2ncccc2F)C(=O)[C@@H]2CCC[C@H]1N2S(=O)(=O)c1cc(Cl)cc(Cl)c1
Ki [1]: 11.8 nM

C=C[C@H]1CN(CC#N)C(=O)[C@@H]2CCC[C@H]1N2S(=O)(=O)c1cc(Cl)cc(Cl)c1
Ki [1]: 49 to 80 nM

CC[C@H]1CN(Cc2ccccn2)C(=O)[C@@H]2CCC[C@H]1N2S(=O)(=O)c1cc(Cl)cc(Cl)c1
growth inhibition (GI) (Legionella pneumophila): Dose-dependent effect | Ki [7]: 399 nM | Ki [8]: 40.1 nM | Activity (Plasmodium falciparum [14]): Dose-dependent effect | IC50 (Plasmodium falciparum [14]): 2300 nM | Ki [11]: 598 nM | Ki [12]: 1810 nM | Ki [13]: 98.1 nM | IC50 (Plasmodium falciparum [15]): 3100 nM

C#CCN1C[C@H](C=C)[C@H]2CCC[C@@H](C1=O)N2S(=O)(=O)c1cc(Cl)cc(Cl)c1
Ki [1]: 49 to 80 nM
